The text below walks through data of PubChem BioAssay.

Activity calls are given as the source filed them.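 How the source made its calls, unless noted: active means GFP response above 150% of the DMSO level; inconclusive means fewer than 70 events counted for a yeast strain; inactive means the rest.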

Experiment [1] in a line: hit retest on RPL19A-GFP reporter strain – cell-based, S. cerevisiae, flow cytometry, cherry picks, mother/daughter gates, confirmation (AID 2270;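 active means GFP response below 50% of the DMSO control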). As to conditions: 3 h, at 10 µM, stronger effect = lower value, 100 = same GFP as DMSO wells.
The nature of experiment [2]: yeast TOR pathway reporter LAP4-GFP change – cell-based, cherry picks, flow cytometry, mother/daughter gates, confirmation (AID 2271;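 active means GFP response above 150% of the DMSO control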;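 further: ratio of sample to DMSO plate mean so 100% equals DMSO level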). As to conditions: S. cerevisiae LAP4-GFP strain, 3 h, at 10 µM, stronger effect = higher value, 100 means same as DMSO control. The gist of the method:
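System: Alexa 633-stained baker's yeast GFP-fusion strain / Medium: synthetic complete (SC) yeast growth medium / Doses: compound at 10 µM, single point / Times: 3 h treatment at 30 °C with rotation / Detection: HT flow cytometry, GFP fluorescence channel / Benchmarks: DMSO-only negative wells, rapamycin 400 ng/mL positive wells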

A short description of experiment [3]: TOR pathway reporter MEP2-GFP, retest of hits – S. cerevisiae, flow cytometry GFP, cherry picks, confirmation (AID 2272;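 active means GFP response above 150% of the DMSO control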;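 further: ratio of well signal to plate DMSO mean so 100% equals DMSO level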). As to conditions: S. cerevisiae MEP2-GFP strain, 3 h, at 10 µM, stronger effect = higher value.
Experiment [4] can be described thus: yeast AGP1-GFP fluorescence change, single-dose – cell-based, flow cytometry, S. cerevisiae, cherry picks, confirmation (AID 2273).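 Further: median GFP channel fluorescence over the whole cell population gate.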 As to conditions: S. cerevisiae AGP1-GFP strain, 3 h, at 10 µM.
A short description of experiment [5]: TOR pathway CIT2 reporter hit retest – S. cerevisiae, GFP fusion, cherry picks, mother/daughter gates, confirmation (AID 2274). As to conditions: S. cerevisiae CIT2-GFP strain, flow cytometry, 3 h, at 10 µM, stronger effect = higher value.
The mark [6] stands for this setting: measured here: daughter cell gate.
Setting [7] is: measured here: mother cell gate.
The mark [8] stands for this setting: measured here: daughter cell gate response.
[9] abbreviates: measured here: mother cell gate response.

On to `COCc1nnc(NC(=O)c2ccc(S(=O)(=O)N3CCCCCC3)cc2)o1`, for which the GFP response vs DMSO is 105% (inactive) in experiment [1], 99.8% in experiment [1] (setting [6]), 105% in experiment [1] (setting [7]) and 107% (inactive) in experiment [3]. Besides, the GFP response relative to DMSO in experiment [2] was 105% (inactive); in experiment [2] (setting [8]), 97.5%; in experiment [2] (setting [9]), 107%. The GFP response, % of DMSO in experiment [4] is 101% (inactive); in experiment [5], 97.3% (inactive); in experiment [5] (setting [6]) it was 97.4%; in experiment [5] (setting [7]), 96.8%.
For `CCOC(=O)/C=C1\SCC(=O)N1Cc1nnc(-c2ccccc2Br)o1`, the GFP response vs DMSO in experiment [1] is 96.2% (inactive); in experiment [1] (setting [6]), 97.6%; in experiment [1] (setting [7]), 96.4%; in experiment [3], 100% (inactive). The results for the GFP response relative to DMSO in experiment [2], in experiment [2] (setting [8]) and in experiment [2] (setting [9]) were 90.2% (inactive), 89.6% and 90.8%, respectively. In addition, the GFP response, % of DMSO in experiment [4] was 100% (inactive); in experiment [5] it was 99.7% (inactive); in experiment [5] (setting [6]), 101%; in experiment [5] (setting [7]) it was 99.7%.
As for `C=CCNC(=O)/C(C#N)=C/c1c(N(Cc2ccccc2)Cc2ccccc2)nc2ccccn2c1=O`, the GFP response vs DMSO in experiment [1] was 98.8% (inactive); in experiment [1] (setting [6]), 98.6%; in experiment [1] (setting [7]), 98.8%; in experiment [3] it was 103% (inactive). Moreover, the GFP response relative to DMSO in experiment [2] is 99.8% (inactive); in experiment [2] (setting [8]), 99.7%; in experiment [2] (setting [9]), 99.2%. The GFP response, % of DMSO in experiment [4] was 101% (inactive); in experiment [5], 94.7% (inactive); in experiment [5] (setting [6]), 96.8%; in experiment [5] (setting [7]) it was 94.7%.
On to `CCc1ccccc1OCc1nnc(N)s1`, for which the GFP response vs DMSO was 101% (inactive) in experiment [1], 98.8% in experiment [1] (setting [6]), 102% in experiment [1] (setting [7]) and 101% (inactive) in experiment [3]. Moreover, the GFP response relative to DMSO in experiment [2] is 98.2% (inactive); in experiment [2] (setting [8]) it was 99.1%; in experiment [2] (setting [9]), 97.3%. Moreover, the GFP response, % of DMSO in experiment [4] is 102% (inactive); in experiment [5], 100% (inactive); in experiment [5] (setting [6]), 101%; in experiment [5] (setting [7]), 99.3%.
As for `CC(OC(=O)CSc1ccc([N+](=O)[O-])cc1)C(=O)NCc1ccccc1` (stereo not drawn), the GFP response vs DMSO is 101% (inactive) in experiment [1], 101% in experiment [1] (setting [6]), 101% in experiment [1] (setting [7]) and 100% (inactive) in experiment [3]. Further, the GFP response relative to DMSO is 99.8% (inactive) in experiment [2], 102% in experiment [2] (setting [8]) and 100% in experiment [2] (setting [9]). For the same compound, the GFP response, % of DMSO in experiment [4] is 98% (inactive); in experiment [5], 97.8% (inactive); in experiment [5] (setting [6]), 96.5%; in experiment [5] (setting [7]), 96.6%.
Regarding `COC(=O)c1ccccc1NC(=O)c1nc(S(=O)(=O)Cc2ccccc2)ncc1Cl`, the GFP response vs DMSO in experiment [1] is 102% (inactive); in experiment [1] (setting [6]), 101%; in experiment [1] (setting [7]), 102%; in experiment [3] it was 100% (inactive). For the same compound, the values for the GFP response relative to DMSO in experiment [2], in experiment [2] (setting [8]) and in experiment [2] (setting [9]) were 89% (inactive), 92.5% and 92.1%, respectively. Further, the GFP response, % of DMSO in experiment [4] was 97.8% (inactive); in experiment [5], 104% (inactive); in experiment [5] (setting [6]), 101%; in experiment [5] (setting [7]) it was 103%.
`CC1(C(=O)OCc2cc(=O)n3cc(Br)ccc3n2)CC1(Cl)Cl` (stereo not drawn): the GFP response vs DMSO is 92.5% (inactive) in experiment [1], 89.9% in experiment [1] (setting [6]), 93.8% in experiment [1] (setting [7]) and 94.4% (inactive) in experiment [3]. For the same compound, the GFP response relative to DMSO in experiment [2] is 133% (inactive); in experiment [2] (setting [8]) it was 123%; in experiment [2] (setting [9]), 139%. Further, the GFP response, % of DMSO in experiment [4] is 103% (inactive); in experiment [5], 88.5% (inactive); in experiment [5] (setting [6]) it was 87.3%; in experiment [5] (setting [7]), 88.8%.
Consider `Cc1ccc(NC(=O)c2ccccc2O)cc1`, for which the GFP response vs DMSO in experiment [1] is 103% (inactive); in experiment [1] (setting [6]) it was 102%; in experiment [1] (setting [7]) it was 102%; in experiment [3], 110% (inactive). In addition, the figures for the GFP response relative to DMSO in experiment [2], in experiment [2] (setting [8]) and in experiment [2] (setting [9]) were 100% (inactive), 95% and 99.5%, respectively. The GFP response, % of DMSO in experiment [4] is 101% (inactive); in experiment [5], 104% (inactive); in experiment [5] (setting [6]), 106%; in experiment [5] (setting [7]) it was 99.1%.
Turning to `COc1ccc(-c2csc(Nc3ncccc3C)n2)cc1`, the GFP response vs DMSO is 95.6% (inactive) in experiment [1], 92.1% in experiment [1] (setting [6]), 95.3% in experiment [1] (setting [7]) and 98.3% (inactive) in experiment [3]. The results for the GFP response relative to DMSO in experiment [2], in experiment [2] (setting [8]) and in experiment [2] (setting [9]) were 107% (inactive), 104% and 109%, respectively. Also, the GFP response, % of DMSO in experiment [4] is 88.6% (inactive); in experiment [5], 103% (inactive); in experiment [5] (setting [6]), 105%; in experiment [5] (setting [7]) it was 99.7%.
With `CSC(SC)=C(C#N)C(=O)c1ccccc1`, the GFP response vs DMSO was 102% (inactive) in experiment [1], 98.6% in experiment [1] (setting [6]), 99.8% in experiment [1] (setting [7]) and 103% (inactive) in experiment [3]. For the same compound, the GFP response relative to DMSO in experiment [2] is 128% (inactive); in experiment [2] (setting [8]), 117%; in experiment [2] (setting [9]), 129%. Moreover, the GFP response, % of DMSO in experiment [4] was 96.3% (inactive); in experiment [5], 93% (inactive); in experiment [5] (setting [6]) it was 92%; in experiment [5] (setting [7]) it was 93.2%.
On to `Cc1ccn2c(NC3CCCCC3)c(C)nc2c1`, for which the GFP response vs DMSO in experiment [1] was 99.4% (inactive); in experiment [1] (setting [6]) it was 100%; in experiment [1] (setting [7]), 99.6%; in experiment [3] it was 99% (inactive). Also, the GFP response relative to DMSO in experiment [2] was 95.7% (inactive); in experiment [2] (setting [8]), 95.9%; in experiment [2] (setting [9]) it was 96.2%. Also, the GFP response, % of DMSO in experiment [4] is 99% (inactive); in experiment [5], 98.8% (inactive); in experiment [5] (setting [6]), 101%; in experiment [5] (setting [7]), 96.8%.
Regarding `N=c1ccn(CC(=O)c2ccc(-c3ccccc3)cc2)cc1`, the GFP response vs DMSO in experiment [1] was 99.7% (inactive); in experiment [1] (setting [6]) it was 99.3%; in experiment [1] (setting [7]), 98.8%; in experiment [3] it was 104% (inactive). For the same compound, the GFP response relative to DMSO is 96.5% (inactive) in experiment [2], 93.6% in experiment [2] (setting [8]) and 99.5% in experiment [2] (setting [9]). The GFP response, % of DMSO in experiment [4] is 92.1% (inactive); in experiment [5] it was 96.4% (inactive); in experiment [5] (setting [6]), 96.4%; in experiment [5] (setting [7]), 95.6%.
In the case of `CCOC(=O)c1c(C)oc2c1c(C(c1ccncc1)N1CCOCC1)c(O)c1ccccc12` (stereo not drawn), the GFP response vs DMSO was 102% (inactive) in experiment [1], 109% in experiment [1] (setting [6]), 89.6% in experiment [1] (setting [7]) and 131% (inactive) in experiment [3]. The GFP response relative to DMSO was 186% (active) in experiment [2], 167% in experiment [2] (setting [8]) and 180% in experiment [2] (setting [9]). Further, the GFP response, % of DMSO in experiment [4] is 101% (inactive); in experiment [5], 103% (inactive); in experiment [5] (setting [6]) it was 114%; in experiment [5] (setting [7]) it was 94.4%.
